# According to ChEMBL document CHEMBL4689842, “EUbOPEN Chemogenomics Library wave 1” (2021):
# Where “and” joins values, the source holds several entries; their conditions need not be identical. Equal values may be shown once.
# System: HEK-293T
# Experiment: Multiplex assay against HEK293T;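 as to Population Tubulin-Different-Phenotype (%): share of the cells with healthy nuclei that show this phenotype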
# Assay type: toxicity, cell-based
# Conditions: human
# Outline: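 Imaging took place on a CQ1 microscope at 37°C and 5% CO2 once compound had been added to live cells stained at seeding with Hoechst33342, BioTracker Green Microtubule Cytoskeleton Dye, MitoTracker Red and Annexin V Alexa Fluor 680. CellPathfinder machine-learning gating classed cells as Hoechst high-intensity objects or normal cells, classed normal cells as having healthy, pyknosed or fragmented nuclei, and classed pyknosed cells as mitotic or apoptotic. Tubulin, mitochondrial-mass and membrane-permeability phenotypes are per cents of the healthy-nucleus cells.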
# [1] = 12 h, 1 µM, compound concentration 1 uM, replicate 1
# [2] = 12 h, 1 µM, compound concentration 1 uM, replicate 2
# [3] = 12 h, 10 µM, compound concentration 10 uM, replicate 1
# [4] = 12 h, 10 µM, compound concentration 10 uM, replicate 2
# [5] = 24 h, 1 µM, compound concentration 1 uM, replicate 1
# [6] = 24 h, 1 µM, compound concentration 1 uM, replicate 2
# [7] = 24 h, 10 µM, compound concentration 10 uM, replicate 1
# [8] = 24 h, 10 µM, compound concentration 10 uM, replicate 2
# [9] = 48 h, 1 µM, compound concentration 1 uM, replicate 1
# [10] = 48 h, 1 µM, compound concentration 1 uM, replicate 2
# [11] = 48 h, 10 µM, compound concentration 10 uM, replicate 1
# [12] = 48 h, 10 µM, compound concentration 10 uM, replicate 2
structure (smiles),measurement,setting,value
CN(C)CC#Cc1ccc(OCCCc2sc(N3CCc4cccc(C(=O)Nc5nc6ccccc6s5)c4C3)nc2C(=O)O)c(F)c1 [A-1155463],Population Apoptotic (%),[1],33%
same,Population Fragmented Nuclei (%),[1],12%
same,Population Healthy Nuclei (%),[1],42%
same,Population Hoechst High Intensity Objects (%),[1],11%
same,Population Membrane Permeable-Phenotype (%),[1],2%
same,Population Mitochondria Different-Phenotype (%),[1],68%
same,Population Mitotic Cells (%),[1],66%
same,Population Normal (%),[1],88%
same,Population Pyknosed Nuclei (%),[1],45%
same,Population Tubulin-Different-Phenotype (%),[1],40%
same,Total Cell Count,[1],278
same,Population Apoptotic (%),[2],15%
same,Population Fragmented Nuclei (%),[2],4%
same,Population Healthy Nuclei (%),[2],44%
same,Population Hoechst High Intensity Objects (%),[2],3%
same,Population Membrane Permeable-Phenotype (%),[2],6%
same,Population Mitochondria Different-Phenotype (%),[2],17%
same,Population Mitotic Cells (%),[2],84%
same,Population Normal (%),[2],96%
same,Population Pyknosed Nuclei (%),[2],50%
same,Population Tubulin-Different-Phenotype (%),[2],17%
same,Total Cell Count,[2],177
same,Population Apoptotic (%),[3],40%
same,Population Fragmented Nuclei (%),[3],8%
same,Population Healthy Nuclei (%),[3],41%
same,Population Hoechst High Intensity Objects (%),[3],10%
same,Population Membrane Permeable-Phenotype (%),[3],13%
same,Population Mitochondria Different-Phenotype (%),[3],63%
same,Population Mitotic Cells (%),[3],59%
same,Population Normal (%),[3],89%
same,Population Pyknosed Nuclei (%),[3],49%
same,Population Tubulin-Different-Phenotype (%),[3],64%
same,Total Cell Count,[3],288
same,Population Apoptotic (%),[4],18%
same,Population Fragmented Nuclei (%),[4],20%
same,Population Healthy Nuclei (%),[4],39%
same,Population Hoechst High Intensity Objects (%),[4],7%
same,Population Membrane Permeable-Phenotype (%),[4],10%
same,Population Mitochondria Different-Phenotype (%),[4],17%
same,Population Mitotic Cells (%),[4],81%
same,Population Normal (%),[4],92%
same,Population Pyknosed Nuclei (%),[4],39%
same,Population Tubulin-Different-Phenotype (%),[4],26%
same,Total Cell Count,[4],263
same,Population Apoptotic (%),[5],48%
same,Population Fragmented Nuclei (%),[5],11%
same,Population Healthy Nuclei (%),[5],38%
same,Population Hoechst High Intensity Objects (%),[5],14%
same,Population Membrane Permeable-Phenotype (%),[5],4%
same,Population Mitochondria Different-Phenotype (%),[5],54%
same,Population Mitotic Cells (%),[5],51%
same,Population Normal (%),[5],85%
same,Population Pyknosed Nuclei (%),[5],50%
same,Population Tubulin-Different-Phenotype (%),[5],37%
same,Total Cell Count,[5],286
same,Population Apoptotic (%),[6],10%
same,Population Fragmented Nuclei (%),[6],4%
same,Population Healthy Nuclei (%),[6],56%
same,Population Hoechst High Intensity Objects (%),[6],2%
same,Population Membrane Permeable-Phenotype (%),[6],17%
same,Population Mitochondria Different-Phenotype (%),[6],7%
same,Population Mitotic Cells (%),[6],89%
same,Population Normal (%),[6],97%
same,Population Pyknosed Nuclei (%),[6],39%
same,Population Tubulin-Different-Phenotype (%),[6],24%
same,Total Cell Count,[6],220
same,Population Apoptotic (%),[7],42%
same,Population Fragmented Nuclei (%),[7],12%
same,Population Healthy Nuclei (%),[7],43%
same,Population Hoechst High Intensity Objects (%),[7],10%
same,Population Membrane Permeable-Phenotype (%),[7],14%
same,Population Mitochondria Different-Phenotype (%),[7],35%
same,Population Mitotic Cells (%),[7],57%
same,Population Normal (%),[7],89%
same,Population Pyknosed Nuclei (%),[7],44%
same,Population Tubulin-Different-Phenotype (%),[7],54%
same,Total Cell Count,[7],298
same,Population Apoptotic (%),[8],24%
same,Population Fragmented Nuclei (%),[8],19%
same,Population Healthy Nuclei (%),[8],52%
same,Population Hoechst High Intensity Objects (%),[8],3%
same,Population Membrane Permeable-Phenotype (%),[8],20%
same,Population Mitochondria Different-Phenotype (%),[8],13%
same,Population Mitotic Cells (%),[8],75%
same,Population Normal (%),[8],96%
same,Population Pyknosed Nuclei (%),[8],28%
same,Population Tubulin-Different-Phenotype (%),[8],48%
same,Total Cell Count,[8],287
same,Population Apoptotic (%),[9],33%
same,Population Fragmented Nuclei (%),[9],16%
same,Population Healthy Nuclei (%),[9],35%
same,Population Hoechst High Intensity Objects (%),[9],17%
same,Population Membrane Permeable-Phenotype (%),[9],9%
same,Population Mitochondria Different-Phenotype (%),[9],30%
same,Population Mitotic Cells (%),[9],66%
same,Population Normal (%),[9],82%
same,Population Pyknosed Nuclei (%),[9],48%
same,Population Tubulin-Different-Phenotype (%),[9],37%
same,Total Cell Count,[9],322
same,Population Apoptotic (%),[10],5%
same,Population Fragmented Nuclei (%),[10],7%
same,Population Healthy Nuclei (%),[10],78%
same,Population Hoechst High Intensity Objects (%),[10],4%
same,Population Membrane Permeable-Phenotype (%),[10],19%
same,Population Mitochondria Different-Phenotype (%),[10],4%
same,Population Mitotic Cells (%),[10],94%
same,Population Normal (%),[10],95%
same,Population Pyknosed Nuclei (%),[10],13%
same,Population Tubulin-Different-Phenotype (%),[10],26%
same,Total Cell Count,[10],397
same,Population Apoptotic (%),[11],40%
same,Population Fragmented Nuclei (%),[11],15%
same,Population Healthy Nuclei (%),[11],56%
same,Population Hoechst High Intensity Objects (%),[11],11%
same,Population Membrane Permeable-Phenotype (%),[11],30%
same,Population Mitochondria Different-Phenotype (%),[11],13%
same,Population Mitotic Cells (%),[11],59%
same,Population Normal (%),[11],88%
same,Population Pyknosed Nuclei (%),[11],28%
same,Population Tubulin-Different-Phenotype (%),[11],52%
same,Total Cell Count,[11],390
same,Population Apoptotic (%),[12],8%
same,Population Healthy Nuclei (%),[12],65%
same,Population Hoechst High Intensity Objects (%),[12],3%
same,Population Membrane Permeable-Phenotype (%),[12],43%
same,Population Mitochondria Different-Phenotype (%),[12],2%
same,Population Mitotic Cells (%),[12],91%
same,Population Normal (%),[12],96%
same,Population Pyknosed Nuclei (%),[12],19%
same,Population Tubulin-Different-Phenotype (%),[12],48%
same,Total Cell Count,[12],365
O=C(NCCN1CCOCC1)c1ccc2c(c1)C(=O)c1ccc(Nc3ccc(F)c(NC(=O)c4ccccc4)c3)cc1CC2 [FS-694],Population Apoptotic (%),[3],34%
same,Population Fragmented Nuclei (%),[3],35% and 16%
same,Population Healthy Nuclei (%),[3],29% and 54%
same,Population Membrane Permeable-Phenotype (%),[3],32% and 21%
same,Population Mitochondria Different-Phenotype (%),[3],12% and 9%
same,Population Mitotic Cells (%),[3],65%
same,Population Normal (%),[3],41% and 85%
same,Population Pyknosed Nuclei (%),[3],35% and 29%
same,Population Tubulin-Different-Phenotype (%),[3],30% and 33%
same,Total Cell Count,[3],1239 and 557
same,Population Apoptotic (%),[4],28% and 16%
same,Population Fragmented Nuclei (%),[4],3% and 4%
same,Population Healthy Nuclei (%),[4],69% and 85%
same,Population Membrane Permeable-Phenotype (%),[4],15% and 11%
same,Population Mitochondria Different-Phenotype (%),[4],47% and 23%
same,Population Mitotic Cells (%),[4],71% and 83%
same,Population Normal (%),[4],76% and 96%
same,Population Pyknosed Nuclei (%),[4],26% and 9%
same,Population Tubulin-Different-Phenotype (%),[4],97% and 66%
same,Total Cell Count,[4],1142 and 1356
same,Population Apoptotic (%),[7],48% and 24%
same,Population Membrane Permeable-Phenotype (%),[7],31% and 22%
same,Population Mitochondria Different-Phenotype (%),[7],14% and 8%
same,Population Mitotic Cells (%),[7],51% and 75%
same,Population Normal (%),[7],43% and 89%
same,Population Pyknosed Nuclei (%),[7],34% and 16%
same,Population Tubulin-Different-Phenotype (%),[7],18% and 51%
same,Total Cell Count,[7],1331 and 564
same,Population Fragmented Nuclei (%),[8],5%
same,Population Healthy Nuclei (%),[8],85% and 58%
same,Population Mitotic Cells (%),[8],90% and 60%
same,Population Normal (%),[8],95% and 69%
same,Population Tubulin-Different-Phenotype (%),[8],70% and 96%
same,Total Cell Count,[8],1983 and 1283
